# Measured values: ChEMBL document CHEMBL4368903, “Identification of GSK3186899/DDD853651 as a Preclinical Development Candidate for the Treatment of Visceral Leishmaniasis” (J Med Chem, 2019)
# The source made the active and inactive calls. The rule behind the calls is not given here.
# Experiments:
# [1] = Kinetic aqueous solubility of the compound in phosphate buffer at pH 7.4 by CLND assay; format: physicochemical; settings: phosphate buffer, read-out: Kinetic_solubility
# Procedure, shortened: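 From 10 mM DMSO stock diluted 1:20 into pH 7.4 PBS, equilibrated 1 h at RT, filtered. Filtrate quantified by calibrated flow-injection CLND. Dynamic range 1–500 μM.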
# [2] = Therapeutic index, ratio of fCmax in conscious unrestrained telemetered Crl:WI(Han) rat at 300 mg/kg/day, po via gavage for 7 days measured on day 1 to fCmax in Leishmania donovani LV9 amastigotes infected BALB/c mouse at 25 mg/kg, po administered bid for 10 days measured on day 1; format: organism-based; settings: in vivo, read-out: TI
# Procedure, shortened: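 Index = free Cmax on day 1 of the rat cardiovascular study / free Cmax on day 1 of the mouse efficacy model. Rat arm: conscious, unrestrained, telemetered male CRL:WI(Han) rats given a single oral dose (up to 1000 mg/kg). Mouse arm: female BALB/c infected i.v. with L. donovani LV9 amastigotes, dosed orally twice daily from day 7 post-infection in 0.5% HPMC, 0.4% Tween 80, 0.5% benzyl alcohol.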
# [3] = target: Voltage-gated inwardly rectifying potassium channel KCNH2 (Homo sapiens, UniProt Q12809); assay: Inhibition of human ERG by patch clamp assay
# [4] = Toxicity in rabbit cardiac ventricular wedge assessed as QT shortening at 10 uM relative to control; format: tissue-based, Oryctolagus cuniculus, Cardiac ventricle
# [5] = Toxicity in Crl:WI(Han) rat assessed as pancreas vacuolation at 300 mg/kg/day, po via gavage for 7 days by histological analysis; format: organism-based; settings: in vivo, 168 h
# Procedure, shortened: (§1)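 Male Crl:WI(Han) rats received compound by oral gavage in a 7-day repeat-dose study at 100, 300 and 1000 mg/kg/day. Endpoints were in-life clinical signs (food consumption, body weight, piloerection), macroscopic observations, histopathology, clinical pathology and liver gene expression profiling.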
# [6] = Toxicity in Crl:WI(Han) rat at 100 to 1000 mg/kg/day, po via gavage for 7 days; format: organism-based; settings: in vivo, 168 h; procedure, shortened: as §1
# [7] = Toxicity in Crl:WI(Han) rat assessed as irregular breathing at 1000 mg/kg/day, po via gavage for 7 days; format: organism-based; settings: in vivo, 168 h
# Procedure, shortened: (§2)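 Male Crl:WI(Han) rats given oral gavage daily for 7 days at 100, 300 and 1000 mg/kg/day. Clinical signs, macroscopic findings, clinical pathology versus controls, and a liver gene expression panel for hepatic toxicity mechanisms.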
# [8] = Toxicity in Crl:WI(Han) rat assessed as drug tolerability dose at 100 to 1000 mg/kg/day, po via gavage for 7 days; format: organism-based; settings: in vivo, read-out: Activity
# Procedure, shortened: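 Male Crl:WI(Han) rats dosed by oral gavage once daily in a 7-day repeat-dose study at 100, 300 and 1000 mg/kg/day. Tolerated doses judged from in-life and clinical signs, macroscopic observations, histopathology, clinical pathology and liver gene expression profiling versus controls.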
# Leishmania donovani [9] = assay: Antileishmanial activity against Leishmania donovani […] in human THP1 cells by intramacrophage assay; format: functional, organism-based; settings: Leishmania donovani, THP-1
# Cytochrome P450 3A4 = Cytochrome P450 3A4 (Homo sapiens, UniProt P08684); assay: Inhibition of CYP3A4 in human liver microsomes using midazolam as substrate preincubated for 20 mins followed by substrate addition and measured after 5 mins by LC-MS/MS analysis; format: ADME
# Procedure, shortened: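 Pooled human liver microsomes (final 0.1 mg/mL) with midazolam marker substrate, monitoring CYP3A4-specific metabolite. Test compound at eight concentrations, 0.1–100 μM, final organic ≤0.5%. Preincubated at 37 °C for 20 min, then substrate or cofactor added and incubated 5 min at 37 °C. Stopped with ice-cold acetonitrile; LC-MS/MS read-out gives pIC50.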
# Leishmania donovani [10] = assay: Antileishmanial activity against Leishmania donovani LV9 amastigotes infected in BALB/c mouse assessed as suppression of parasite load within liver at 25 mg/kg, po administered bid for 10 days relative to control; format: functional
# Procedure, shortened: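 Female BALB/c mice, 5 per group, infected i.v. with about 2×10^7 L. donovani LV9 amastigotes harvested from infected hamster spleen. Oral dosing starts day 7 post-infection, in 0.5% HPMC/0.4% Tween 80/0.5% benzyl alcohol, or 10% DMSO/60% PEG400/30% water for the 5-day 50 mg/kg regimen. Dosing solutions made fresh daily. Killed day 14 (5-day) or 19 (10-day). Liver smears give LDU (amastigotes/500 nucleated cells × organ weight). Mean LDU compared with vehicle control gives % suppression.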
# [11] = Ratio of AUC (0 to 24 hrs) in conscious unrestrained telemetered Crl:WI(Han) rat at 300 mg/kg/day, po via gavage for 7 days measured on day 7 to AUC (0 to 24 hrs) in Leishmania donovani LV9 amastigotes infected BALB/c mouse at 25 mg/kg, po administered bid for 10 days measured on day 10; format: ADME, organism-based; settings: in vivo, read-out: TI
# Procedure, shortened: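 Index = AUC0–24 on day 7 of the rat study / AUC0–24 on day 10 of the mouse efficacy model. Rat arm: male Crl:WI(Han) rats, oral gavage once daily for 7 days at 100, 300 or 1000 mg/kg/day. Mouse arm: female BALB/c infected i.v. with ~2×10^7 L. donovani LV9 amastigotes, dosed orally twice daily for 10 days from day 7 post-infection in 0.5% HPMC, 0.4% Tween 80, 0.5% benzyl alcohol.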
# Lymphoma cell line = assay: Clastogenicity in mouse Lymphoma cells at 5 ug/ml; format: toxicity, cell-based
# [12] = Toxicity in Crl:WI(Han) rat assessed as stomach distension at 100 to 1000 mg/kg/day, po via gavage for 7 days; format: organism-based; settings: in vivo, 168 h; procedure, shortened: as §1
# [13] = Intrinsic clearance in CD1 mouse liver microsomes at 0.5 uM after 3 to 30 mins in presence of NADPH by UPLC-MS/MS analysis; format: ADME, Microsome
# Procedure, shortened: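 0.5 μM compound with female CD1 mouse or human liver microsomes, started with excess NADPH in 50 mM potassium phosphate pH 7.4. Aliquots at 0, 3, 6, 9, 15 and 30 min quenched in acetonitrile with internal standard. UPLC-MS/MS; rate constant from exponential decay of compound/IS ratio. Verapamil as positive control.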
# [14] = Cardiotoxicity in Crl:WI(Han) rat up to 600 mg/kg, po via gavage; format: toxicity, organism-based; settings: in vivo
# [15] = Toxicity in Crl:WI(Han) rat assessed as effect on liver gene expression in liver at 100 to 1000 mg/kg/day, po via gavage for 7 days; format: organism-based; settings: in vivo, 168 h; procedure, shortened: as §2
# CYP1A1 = assay: Toxicity in Crl:WI(Han) rat assessed as increase in CYP1A1 gene expression in liver at 100 to 1000 mg/kg/day, po via gavage for 7 days; format: organism-based; settings: Crl:WI(Han), liver, read-out: FC; procedure, shortened: as §2
# [16] = Mutagenicity in Salmonella typhimurium at 1500 ug/plate by Ames test; format: toxicity; settings: salmonella enterica subsp. enterica serovar typhimurium
# [17] = Toxicity in Crl:WI(Han) rat assessed as multiple organ changes at 1000 mg/kg/day, po via gavage for 7 days by histological analysis; format: organism-based; settings: in vivo, 168 h; procedure, shortened: as §1
# [18] = target: Cyclin-dependent kinase 2 (Homo sapiens) (UniProt P24941); assay: Inhibition of human CDK2 by kinobeads-based assay
# [19] = Toxicity in Crl:WI(Han) rat assessed as piloerection at 1000 mg/kg/day, po via gavage for 7 days; format: organism-based; settings: in vivo, 168 h; procedure, shortened: as §1
# [20] = Toxicity in Crl:WI(Han) rat assessed as kidney vacuolation at 300 mg/kg/day, po via gavage for 7 days by histological analysis; format: organism-based; settings: in vivo, 168 h; procedure, shortened: as §1
# [21] = Solubility of compound in fasted simulated intestinal fluid at 1 mg after 4 hrs by HPLC-UV analysis; format: physicochemical; settings: fasted simulated intestinal fluid
# Procedure, shortened: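 1 mg solid shaken in 1 mL FaSSIF (3 mM sodium taurocholate, 0.75 mM lecithin, phosphate buffer pH 6.5) at 900 rpm for 4 h at room temperature, then filtered. Supernatant quantified by HPLC-UV against single-point DMSO calibration. Range 1–1000 μg/mL.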
# [22] = Dissociation constant, pKa of the compound by UV-spectroscopy; format: physicochemical
# Procedure, shortened: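 Sirius T3 acid–base titration with UV read-out: 5 μL of 10 mM sample, absorbance over 54 pH values in about 5 min. Methanol cosolvent with Yasuda–Shedlovsky extrapolation used when precipitation occurred.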
# [23] = Toxicity in Crl:WI(Han) rat assessed as reduction in food consumption at 1000 mg/kg/day, po via gavage for 7 days; format: organism-based; settings: in vivo, 168 h; procedure, shortened: as §1
# Voltage-gated inwardly rectifying potassium channel KCNH2, sequence (Q12809 whole entry): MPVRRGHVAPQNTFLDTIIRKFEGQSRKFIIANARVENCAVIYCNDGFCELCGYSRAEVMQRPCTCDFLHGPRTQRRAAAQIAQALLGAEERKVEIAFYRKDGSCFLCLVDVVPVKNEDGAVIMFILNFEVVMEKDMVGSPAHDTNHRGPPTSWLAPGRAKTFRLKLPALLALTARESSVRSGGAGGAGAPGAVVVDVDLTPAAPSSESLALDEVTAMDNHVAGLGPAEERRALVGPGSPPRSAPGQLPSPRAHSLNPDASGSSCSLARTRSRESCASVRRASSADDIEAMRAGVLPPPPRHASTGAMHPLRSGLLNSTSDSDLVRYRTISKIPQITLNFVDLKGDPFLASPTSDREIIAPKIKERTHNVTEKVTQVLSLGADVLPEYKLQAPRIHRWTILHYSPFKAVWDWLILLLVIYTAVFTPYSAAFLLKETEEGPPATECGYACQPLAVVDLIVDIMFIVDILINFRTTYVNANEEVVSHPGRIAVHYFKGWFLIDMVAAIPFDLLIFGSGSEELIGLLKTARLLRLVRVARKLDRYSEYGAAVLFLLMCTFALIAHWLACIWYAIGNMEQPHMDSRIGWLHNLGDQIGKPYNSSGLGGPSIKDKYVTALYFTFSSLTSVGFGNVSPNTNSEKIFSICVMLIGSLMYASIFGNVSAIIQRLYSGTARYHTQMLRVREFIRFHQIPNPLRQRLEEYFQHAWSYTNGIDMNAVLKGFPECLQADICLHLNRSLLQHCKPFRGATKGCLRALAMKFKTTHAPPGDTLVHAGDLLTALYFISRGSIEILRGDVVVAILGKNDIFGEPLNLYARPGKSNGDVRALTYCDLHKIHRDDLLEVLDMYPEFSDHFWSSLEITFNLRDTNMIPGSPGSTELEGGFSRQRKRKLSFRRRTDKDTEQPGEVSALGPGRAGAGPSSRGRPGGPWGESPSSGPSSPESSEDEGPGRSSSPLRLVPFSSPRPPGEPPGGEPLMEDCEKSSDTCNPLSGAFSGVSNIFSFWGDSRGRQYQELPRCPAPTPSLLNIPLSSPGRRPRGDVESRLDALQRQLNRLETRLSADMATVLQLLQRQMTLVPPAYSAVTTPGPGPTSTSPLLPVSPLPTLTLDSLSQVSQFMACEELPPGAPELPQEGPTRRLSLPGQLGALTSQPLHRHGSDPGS
# Cytochrome P450 3A4, sequence (P08684 whole entry): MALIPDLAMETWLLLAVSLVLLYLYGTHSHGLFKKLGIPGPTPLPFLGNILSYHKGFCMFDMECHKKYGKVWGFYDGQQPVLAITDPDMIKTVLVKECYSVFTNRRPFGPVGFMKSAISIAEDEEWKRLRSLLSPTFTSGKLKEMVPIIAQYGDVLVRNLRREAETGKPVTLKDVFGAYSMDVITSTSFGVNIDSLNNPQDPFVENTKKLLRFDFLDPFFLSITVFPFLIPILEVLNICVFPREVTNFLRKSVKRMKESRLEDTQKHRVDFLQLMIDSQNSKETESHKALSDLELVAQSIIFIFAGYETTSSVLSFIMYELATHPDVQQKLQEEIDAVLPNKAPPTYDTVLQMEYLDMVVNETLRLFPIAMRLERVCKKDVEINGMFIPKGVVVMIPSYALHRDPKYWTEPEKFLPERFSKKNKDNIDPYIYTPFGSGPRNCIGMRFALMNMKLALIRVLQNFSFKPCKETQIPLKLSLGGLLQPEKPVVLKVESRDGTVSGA
structure (smiles),measurement,setting,value
COc1ccccc1-c1n[nH]c2nc(N[C@H]3CC[C@H](NS(=O)(=O)CCC(F)(F)F)CC3)nc(OC)c12,solubility kinetic,[1],68 µM
same,selectivity ratio,[2],12
same,IC50,[3],17.5 µM
same,Activity,[4],11.3%
same,Activity,[5],Toxic
same,Activity,[6],Toxic
same,Activity,[7],Toxic
same,MTD at 168 h,[8],100 to 300 mg/kg
same,EC50,Leishmania donovani [9],398 nM
same,IC50,Cytochrome P450 3A4,6.31 µM
same,Activity,Leishmania donovani [10],>95%
same,selectivity ratio,[11],19
same,Activity,Lymphoma cell line,Non-Toxic
same,Activity,[12],Toxic
same,CLH,[13],1.1 mL/min/g
same,Activity,[14],Non-Toxic
same,Activity,[15],Non-Toxic
same,fold induction at 168 h,CYP1A1,43
same,Activity,[16],Non-Toxic
same,Activity,[17],Toxic
same,inhibition,[18],Active
same,Activity,[19],Toxic
same,Activity,[20],Toxic
same,solubility at 4 h,[21],25 to 130 µg/mL
same,pKa,[22],4.1
same,Activity,[23],Toxic
